In ChEMBL document CHEMBL3421570, “Combinatorial Libraries As a Tool for the Discovery of Novel, Broad-Spectrum Antibacterial Agents Targeting the ESKAPE Pathogens” (J Med Chem, 2015):
Values after ≈ are worked out from the molar mass of the structure shown. Active and inactive are the calls of the source. The calls are words filed in the database; no cut-off is given here.

Legend:
A549 = assay: Cytotoxicity against human A549 cells after 48 hrs by MTT assay; assay type: cell-based; settings: A549, 48 h
In short: (§1)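 A549 cells grown in F-12K with L-glutamine, 10% FBS, 1% penicillin-streptomycin, seeded at 1.0 × 10^5 ml−1, allowed to adhere 24 h (37°C, 5% CO2), then exposed to compound in 45% w/v (2-hydroxypropyl)-β-cyclodextrin vehicle for 48 h. MTT 4 h, formazan solubilized in DMSO, absorbance 540 nm. Percent recovery versus vehicle-only; IC50 derived; at least three independent experiments.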

Enterococcus faecium [1] = assay: Bactericidal activity against Enterococcus faecium after 24 hrs; assay type: functional
[2] = Selectivity index, ratio of IC50 for human A549 cells to MIC for Enterobacter cloacae
Staphylococcus aureus [3] = assay: Induction of spontaneous mutation in Staphylococcus aureus at 2 to 10 MIC; assay type: functional, organism-based
Acinetobacter baumannii [4] = assay: Antimicrobial activity against Acinetobacter baumannii assessed as inhibition of microbial growth after 24 hrs; assay type: functional
In short: (§2)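 Broth microdilution against multidrug-resistant clinical ESKAPE isolates. Overnight cultures (TSB for Gram-positives, LB for Gram-negatives) diluted 1:1000 in fresh medium, compound in DMF (≤2.0% DMF) added at decreasing concentrations, 37°C.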

Enterobacter cloacae [5] = assay: Antimicrobial activity against Enterobacter cloacae assessed as inhibition of microbial growth after 24 hrs; assay type: functional; in short: as §2
Staphylococcus aureus [6] = assay: Bactericidal activity against methicillin-resistant Staphylococcus aureus assessed as cell survival recovery at MIC measured after drug wash out after 120 mins by time kill assay; assay type: functional
In short: (§3)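 MRSA from stationary phase was regrown 3 h in TSB and seeded at OD600 0.5. […] After 120 min, cells were centrifuged and washed, serially diluted and plated for CFU. Percent recovery is relative to no-drug controls.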

Staphylococcus aureus [7] = assay: Effect on bacterial density of methicillin-resistant Staphylococcus aureus at MIC measured over 2 hrs period by time kill assay; assay type: functional, organism-based
Staphylococcus aureus [8] = assay: Bactericidal activity against methicillin-resistant Staphylococcus aureus at MIC measured after drug wash out after 120 mins by time kill assay; assay type: functional; in short: as §3
Enterobacter cloacae [9] = assay: Induction of spontaneous mutation in Enterobacter cloacae at 2 to 10 MIC; assay type: functional, organism-based
[10] = Cytotoxicity against human A549 cells assessed as cell viability recovery up to 100 uM after 48 hrs by MTT assay; assay type: cell-based; settings: read-out: Activity; in short: as §1
Enterococcus faecium [11] = assay: Antimicrobial activity against Enterococcus faecium assessed as inhibition of microbial growth at 45 uM after 24 hrs; assay type: functional, organism-based
In short: (§4)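 Broth microdilution single-concentration read: overnight cultures diluted 1:1000, compound in DMF (≤2.0%) added, 37°C for 24 h, growth inhibition scored visually by lack of turbidity; triplicate. Gram-positives grown in TSB, Gram-negatives in LB.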

Enterococcus faecium [12] = assay: Antimicrobial activity against Enterococcus faecium assessed as inhibition of microbial growth after 24 hrs; assay type: functional; in short: as §2
Enterococcus faecium [13] = assay: Induction of spontaneous mutation in Enterococcus faecium at 2 to 10 MIC; assay type: functional, organism-based
Staphylococcus aureus [14] = assay: Antimicrobial activity against Staphylococcus aureus USA300 strain FPR3757 infected in mouse model of lethal peritonitis assessed as mouse survival at 2 uM, im dosed 1 hr post infection and measured after 5 days post infection; assay type: functional, organism-based
In short: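 Mice, six per group, infected i.p. with 1 × 10^8 CFU ml−1 S. aureus USA300 FPR3757 in PBS with 5% mucin. Compound given i.m. at 2 μM 1 h later; vehicle 45% w/v (2-hydroxypropyl)-β-cyclodextrin in water i.v.; vancomycin i.v. as control. Monitored twice daily for 5 days, pre-moribund animals euthanized. Survival compared by log-rank test.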

Enterobacter cloacae [15] = assay: Antimicrobial activity against Enterobacter cloacae assessed as inhibition of microbial growth at 45 uM after 24 hrs; assay type: functional, organism-based; in short: as §4
Enterobacter cloacae [16] = assay: Antibiofilm activity against Enterobacter cloacae incubated for 24 hrs followed by biofilm resuspension in PBS and measured after 24 hrs; assay type: functional
In short: (§5)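 Biofilms grown 24 h in 96-well plates from overnight cultures standardized to OD600 0.5 in fresh medium (human serum only for S. aureus; TSB for Gram-positives, LB for Gram-negatives). Medium then replaced with fresh medium containing a concentration range above and below MIC, 37°C overnight. After 24 h biofilm resuspended in PBS, serially diluted, plated in duplicate, CFU counted after 24 h at 37°C. Activity relative to untreated; three technical replicates; MBEC50 reported.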

Klebsiella pneumoniae [17] = assay: Antibiofilm activity against Klebsiella pneumoniae incubated for 24 hrs followed by biofilm resuspension in PBS and measured after 24 hrs; assay type: functional; in short: as §5
Acinetobacter baumannii [18] = assay: Ratio of MIC for Acinetobacter baumannii measured after 8 cycle passage to MIC for wild type Acinetobacter baumannii; assay type: functional
Pseudomonas aeruginosa [19] = assay: Bactericidal activity against Pseudomonas aeruginosa after 24 hrs; assay type: functional
[20] = Selectivity index, ratio of IC50 for human A549 cells to MIC for Staphylococcus aureus
Acinetobacter baumannii [21] = assay: Antibiofilm activity against Acinetobacter baumannii incubated for 24 hrs followed by biofilm resuspension in PBS and measured after 24 hrs; assay type: functional; in short: as §5
Pseudomonas aeruginosa [22] = assay: Induction of spontaneous mutation in Pseudomonas aeruginosa at 2 to 10 MIC; assay type: functional, organism-based; settings: 2 to 10 x MIC
[23] = Cytotoxicity against human A549 cells assessed as cell viability recovery at 225 uM after 48 hrs by MTT assay; assay type: cell-based; settings: read-out: Activity; in short: as §1
[24] = Selectivity index, ratio of IC50 for human A549 cells to MIC for Acinetobacter baumannii
Enterobacter cloacae [25] = assay: Ratio of MIC for Enterobacter cloacae measured after 8 cycle passage to MIC for wild type Enterobacter cloacae; assay type: functional
Acinetobacter baumannii [26] = assay: Induction of spontaneous mutation in Acinetobacter baumannii at 2 to 10 MIC; assay type: functional, organism-based
[27] = Selectivity index, ratio of IC50 for human A549 cells to MIC for Klebsiella pneumoniae
[28] = Selectivity index, ratio of IC50 for human A549 cells to MIC for Enterococcus faecium
Staphylococcus aureus [29] = assay: Ratio of MIC for Staphylococcus aureus measured after 8 cycle passage to MIC for wild type Staphylococcus aureus; assay type: functional
Enterobacter cloacae [30] = assay: Bactericidal activity against Enterobacter cloacae after 24 hrs; assay type: functional
Pseudomonas aeruginosa [31] = assay: Antimicrobial activity against Pseudomonas aeruginosa assessed as inhibition of microbial growth after 24 hrs; assay type: functional; in short: as §2
Acinetobacter baumannii [32] = assay: Antimicrobial activity against Acinetobacter baumannii assessed as inhibition of microbial growth at 45 uM after 24 hrs; assay type: functional, organism-based; in short: as §4
Pseudomonas aeruginosa [33] = assay: Antimicrobial activity against Pseudomonas aeruginosa assessed as inhibition of microbial growth at 45 uM after 24 hrs; assay type: functional, organism-based; in short: as §4
Klebsiella pneumoniae [34] = assay: Ratio of MIC for Klebsiella pneumoniae measured after 8 cycle passage to MIC for wild type Klebsiella pneumoniae; assay type: functional
Klebsiella pneumoniae [35] = assay: Antimicrobial activity against Klebsiella pneumoniae assessed as inhibition of microbial growth after 24 hrs; assay type: functional; in short: as §2
Klebsiella pneumoniae [36] = assay: Bactericidal activity against Klebsiella pneumoniae after 24 hrs; assay type: functional
Pseudomonas aeruginosa [37] = assay: Antibiofilm activity against Pseudomonas aeruginosa incubated for 24 hrs followed by biofilm resuspension in PBS and measured after 24 hrs; assay type: functional; in short: as §5
[38] = Selectivity index, ratio of IC50 for human A549 cells to MIC for Pseudomonas aeruginosa
Klebsiella pneumoniae [39] = assay: Induction of spontaneous mutation in Klebsiella pneumoniae at 2 to 10 MIC; assay type: functional, organism-based
Acinetobacter baumannii [40] = assay: Bactericidal activity against Acinetobacter baumannii after 24 hrs; assay type: functional
Staphylococcus aureus [41] = assay: Antimicrobial activity against Staphylococcus aureus assessed as inhibition of microbial growth at 45 uM after 24 hrs; assay type: functional, organism-based; in short: as §4
Enterococcus faecium [42] = assay: Antibiofilm activity against Enterococcus faecium incubated for 24 hrs followed by biofilm resuspension in PBS and measured after 24 hrs; assay type: functional; in short: as §5
[43] = Induction of hemolysis in human RBC at 10 uM incubated for 15 mins; assay type: cell-based, Erythrocyte; settings: red blood cells, read-out: Activity
In short: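 Human RBCs from whole blood, resuspended 20% v/v in HA buffer (NaCl, CaCl2), compound 10 μM, 15 min at 37°C. Centrifuged 5,500 g for 1 min, supernatant OD543 read. Percent hemolysis against DMF vehicle (0%) and 1.0% Triton X-100 (100%); triplicate.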

Klebsiella pneumoniae [44] = assay: Antimicrobial activity against Klebsiella pneumoniae assessed as inhibition of microbial growth at 45 uM after 24 hrs; assay type: functional, organism-based; in short: as §4
Staphylococcus aureus [45] = assay: Antibiofilm activity against Staphylococcus aureus incubated for 24 hrs followed by biofilm resuspension in PBS and measured after 24 hrs; assay type: functional; in short: as §5
Staphylococcus aureus [46] = assay: Antimicrobial activity against Staphylococcus aureus assessed as inhibition of microbial growth after 24 hrs; assay type: functional; in short: as §2
Pseudomonas aeruginosa [47] = assay: Antimicrobial activity against Pseudomonas aeruginosa assessed as inhibition of microbial growth at 100 uM after 24 hrs; assay type: functional, organism-based; in short: as §4

## CCCC[C@H]1CN(CCCC[C@H]2CNC(=N)N2CCc2cccc(C(F)(F)F)c2)C(=N)N1CCCCC1CCCCC1
A549
  IC50: 125 µM
Enterococcus faecium [1]
  MBC90: 1.7 µM (≈ 1 µg/mL)
[2]
  Selectivity Index: 82
Staphylococcus aureus [3]
  Activity: inactive
Acinetobacter baumannii [4]
  MIC: 1.5 µM
Enterobacter cloacae [5]
  MIC: 1.5 µM
Staphylococcus aureus [6]
  Survival: 0.2%
Staphylococcus aureus [7]
  Activity: inactive
Staphylococcus aureus [8]
  fold change (FC): 2.5
Enterobacter cloacae [9]
  Activity: inactive
[10]
  viability at 48 h: > 65%
Enterococcus faecium [11]
  growth inhibition (GI): Active
Enterococcus faecium [12]
  MIC: 1.5 µM
Enterococcus faecium [13]
  Activity: inactive
Staphylococcus aureus [14]
  Activity: Active
Enterobacter cloacae [15]
  growth inhibition (GI): Active
Enterobacter cloacae [16]
  MBEC50: 13 µM
Klebsiella pneumoniae [17]
  MBEC50: 4.7 µM
Acinetobacter baumannii [18]
  Ratio: <=8
Pseudomonas aeruginosa [19]
  MBC90: 2.3 µM (≈ 1.36 µg/mL)
[20]
  Selectivity Index: 82
Acinetobacter baumannii [21]
  MBEC50: 16 µM
Pseudomonas aeruginosa [22]
  Activity: inactive
[23]
  viability at 48 h, 225 µM: > 50%
[24]
  Selectivity Index: 82
Enterobacter cloacae [25]
  Ratio: <=8
Acinetobacter baumannii [26]
  Activity: inactive
[27]
  Selectivity Index: 82
[28]
  Selectivity Index: 82
Staphylococcus aureus [29]
  Ratio: 2
Enterobacter cloacae [30]
  MBC90: 4.1 µM (≈ 2.42 µg/mL)
Pseudomonas aeruginosa [31]
  MIC: 1.5 µM
Acinetobacter baumannii [32]
  growth inhibition (GI): Active
Pseudomonas aeruginosa [33]
  growth inhibition (GI): Active
Klebsiella pneumoniae [34]
  Ratio: <=8
Klebsiella pneumoniae [35]
  MIC: 1.5 µM
Klebsiella pneumoniae [36]
  MBC90: 4 µM (≈ 2.36 µg/mL)
Pseudomonas aeruginosa [37]
  MBEC50: 31 µM
[38]
  Selectivity Index: 82
Klebsiella pneumoniae [39]
  Activity: inactive
Acinetobacter baumannii [40]
  MBC90: 2.8 µM (≈ 1.65 µg/mL)
Staphylococcus aureus [41]
  growth inhibition (GI): Active
Enterococcus faecium [42]
  MBEC50: 29 µM
[43]
  hemolysis at 0.25 h, 10 µM: 0.34%
Klebsiella pneumoniae [44]
  growth inhibition (GI): Active
Staphylococcus aureus [45]
  MBEC50: 2.2 µM
Staphylococcus aureus [46]
  MIC: 1.5 µM

## COC(=O)[C@H]1[C@H]2C[C@@H]3c4[nH]c5cc(OC)ccc5c4CCN3C[C@H]2C[C@@H](OC(=O)c2cc(OC)c(OC)c(OC)c2)[C@@H]1OC
Pseudomonas aeruginosa [47]
  growth inhibition (GI): inactive

## N=C1NC[C@H](CCCCN2C[C@H](CC3CCCCC3)N(CCc3ccc(-c4ccccc4)cc3)C2=N)N1CCC12CC3CC(CC(C3)C1)C2
Enterococcus faecium [11]
  growth inhibition (GI): Active
Enterobacter cloacae [15]
  growth inhibition (GI): Active
Acinetobacter baumannii [32]
  growth inhibition (GI): Active
Pseudomonas aeruginosa [33]
  growth inhibition (GI): Active
Staphylococcus aureus [41]
  growth inhibition (GI): Active
Klebsiella pneumoniae [44]
  growth inhibition (GI): Active

## N=C1NC[C@H](CCCCN2C[C@@H](Cc3cccc4ccccc34)N(CCCCC3CCCCC3)C2=N)N1CCCCC1CCCCC1
Enterococcus faecium [11]
  growth inhibition (GI): Active
Enterobacter cloacae [15]
  growth inhibition (GI): Active
Acinetobacter baumannii [32]
  growth inhibition (GI): Active
Pseudomonas aeruginosa [33]
  growth inhibition (GI): Active
Staphylococcus aureus [41]
  growth inhibition (GI): Active
Klebsiella pneumoniae [44]
  growth inhibition (GI): Active
